# From PubChem BioAssay
# G6PDH counter: L. mesenteroides G6PDH inhibitors, counter-screen for G6PDH-coupled screening assays, biochemical, Leuconostoc mesenteroides enzyme. Purified L. mesenteroides G6PDH, diaphorase/resazurin coupled fluorescence, 45 min. AID 1020, 2008. inhibition, % at 5 µM. hit rate 0.12% among 200,000
# Diaphorase act: compounds boosting diaphorase resazurin reduction – biochemical, uHTS, resorufin fluorescence, counter-screen for diaphorase-coupled primary assays, primary screen. activation factor at 20 µM. AID 1229, 2008. hit rate 0.005% among 190,000. Diaphorase/resazurin coupled assay, 16 min; active compounds read high; 1 = vehicle wells, 0 = NADH-free wells;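 active = diaphorase activity raised at least twofold by the compound at 20 µM; inactive = activation factor below 2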
#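 Material: purified diaphorase enzyme from Clostridium kluyveri; Also added: 0.114 mM NADH and 0.1 mM resazurin, final amounts; Doses: single compound dose of 20 µM, 1% DMSO final; Times: 16 min enzyme reaction, ambient temperature; Detection: resorufin fluorescence, excitation 544 nm, emission 590 nm; Measure: increased resorufin signal from activators or reducing compounds.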
# WT yeast gro inh: growth inhibition of WT strain, primary screen, mitochondrial fusion inhibitor project, WT and mutant strains, chemical genetic. mitochondrial fusion phenotypic screen. AID 1362, 2008. hit rate 2.1% among 190,000. inhibition, % at 10 µM; in the data active = inhibition above about 58%; tested in S. cerevisiae
# Diaph inh CS: diaphorase inhibitors and chemical oxidizers, primary screen, counter-screen for diaphorase-coupled primary assays, biochemical, uHTS, resorufin fluorescence | diaphorase resazurin-to-resorufin fluorescence, NADH, 16 min; bacterial (C. kluyveri) enzyme, not human | inhibition, % at 20 µM | hit rate 0.69% among 190,000;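 active = primary screen inhibition at 20 µM above a set limit, cut at about 50% in these data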;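 note: plate controls were DMSO with full reaction for no effect and wells lacking NADH for full effect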
#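 Test system: bacterial diaphorase enzyme (C. kluyveri); Quantity: 0.14 U/mL diaphorase, enzyme working solution; Times: reaction incubation of 16 min at room temperature; Measured by: fluorescence of resorufin formed from resazurin, Ex 544/Em 590 nm; Benchmarks: positive control minus NADH, DMSO neutral control.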
# Lmaj promast: Leishmania major promastigote growth inhibition, primary screen. Leishmania major promastigotes, resazurin fluorescence viability. inhibition, % at 10 µM. hit rate 9% among 200,000. AID 1063, 2008;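 note: promastigotes grown with compound for 44 hours at 28 °C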
# Active calls of the source: *; / = not tested or not shown. The list is not random: actives were taken first. Their share in the collection is about 11%. Cut-off read from the data, not from the text of the source, unless noted: active = inhibition above about 50%; inactive = the rest.
SMILES,G6PDH counter,Diaphorase act,WT yeast gro inh,Diaph inh CS,Lmaj promast
Cc1cccc(C)c1OCCCN1CCCC1,0.3,0.9,-12.1,5.1,-2.6
CCOc1cccc(OCCCCN2CCCCC2)c1,2.5,0.8,-1.6,16.4,96.5*
C=CCOc1c(Br)cc(CNc2ccc(NC(=O)C(C)C)cc2)cc1OCC,-0.6,0.8,-6.3,16.8,97.3*
CCOC(=O)c1c[nH]c2c(C(F)(F)F)cccc2c1=O,12.8,0.9,-24.3,10.0,-0.9
COc1ccc(-c2csc(-c3ccc(C(=O)O)cc3)n2)cc1,-7.4,1,10.4,-0.6,9.6
COC(=O)c1c(O)cc(C(C)(C)C)n(-c2ccccc2)c1=O,0.0,1,12.8,4.2,-7.2
COc1ccc(C(=O)O/N=C(\C)c2ccccc2)cc1,-17.5,0.8,75.0*,16.7,-4.9
C=CCn1c(C)cc(C2=NNC(=NCc3ccccc3)SC2)c1C,5.5,1,0.7,-4.5,48.5
CN(C)CCCN(C(=O)c1ccc2c(c1)CCCC2)c1nc2ccc(F)cc2s1,-54.3,0.9,86.7*,14.6,73.5*
Cc1cc(Cl)ccc1NC(=S)NCc1ccc(Cl)cc1,-16.6,1,13.9,-0.8,11.7
Cc1ccc(C)c(CN2C(=O)COc3ccc(C(=O)c4ccccc4C(=O)O)cc32)c1,2.3,0.7,46.2,25.4,100.2*
O=C(c1nc2ccccn2c1CNCCCn1cccn1)N1CCCC1,0.9,0.9,1.4,10.3,6.3
CC(=O)Nc1ccc2nc(C3CC3)n(Cc3ccc(Cl)cc3)c(=O)c2c1,3.6,0.9,9.1,10.6,83.8*
O=[N+]([O-])c1cc(CN2CCN(c3cccc(C(F)(F)F)c3)CC2)c2cccnc2c1O,24.3,0.8,56.6,23.0,99.0*
CN1CCC(CO)(Cc2ccccc2)CC1,4.1,1,-12.5,-3.3,1.8
CC(Sc1nc2ccccc2s1)C(=O)N1CCOCC1 (configuration not stated),-1.8,0.9,7.8,10.0,-7.2
COc1ccc(-n2c(N3CCN(C)CC3)nc3sc4c(c3c2=O)CCCCC4)cc1,-6.1,0.9,1.3,9.0,99.5*
CC(=O)Nc1ccc(S(=O)(=O)N2CCCC(C(=O)O)C2)cc1 (configuration not stated),6.6,1.2,-12.4,-19.3,-1.8
Cc1c(N)cc[n+](CC(=O)c2ccccc2)c1C,12.0,0.9,-1.7,13.4,-8.3
NNc1nc(Nc2ccccc2)nc(Nc2ccccc2)n1,5.1,1,16.9,-1.0,100.5*
CCCOC(=O)C1=C(C)NC2=C(C(=O)CCC2)C1c1cccc(OC)c1OC (configuration not stated),17.4,1,10.6,4.7,7.2
Cc1cccc(-n2cnc(C(=O)O)c2)n1,14.1,0.9,5.8,10.8,-5.9
O=C(Nc1cc(Oc2ccccc2)cc([N+](=O)[O-])c1)C12CC3CC(C1)CC(n1cnc(Cl)n1)(C3)C2,0.8,0.8,-7.7,19.3,80.1*
O=C(Nc1nccs1)c1cncc(Br)c1,0.0,0.8,17.1,15.3,-0.1
COc1ccc(NCC(=O)Nc2ccc(Cl)cc2C)c(OC)c1,-12.6,0.7,-24.4,31.9,99.0*
SMILES,G6PDH counter,Diaphorase act,WT yeast gro inh,Diaph inh CS,Lmaj promast
CN(c1ccccc1)S(=O)(=O)c1cccc(NC(=O)CSc2nncn2C)c1,1.6,1,-7.2,3.4,57.1*
Cc1ccc2cc(CCNC(=O)c3ccco3)c(=O)[nH]c2c1,7.4,0.9,3.6,6.1,-6.7
Cc1c(-c2ccccc2)[n+](=O)c(-c2ccc(Cl)cc2)c(C)n1[O-],18.7,1,-18.3,3.3,8.5
COc1ccccc1N(C)S(=O)(=O)c1ccc(C(=O)NC2=NCCS2)cc1,-1.0,0.9,-14.8,12.8,95.9*
O=S(=O)(Nc1cc(Sc2ncn[nH]2)c(O)c2ccccc12)c1ccccc1,54.5*,0.8,23.6,17.5,99.1*
COc1cccc(CN2CCNC(=O)C2CC(=O)NCCn2cccn2)c1OC (configuration not stated),12.4,0.8,6.1,18.5,-1.9
c1ccc(CSCc2nc3ccccc3[nH]2)cc1,8.6,0.9,30.5,12.1,60.4*
COc1cc(C(=O)Nc2ccc(S(=O)(=O)N3CCCCC3C)cc2)cc(OC)c1OC (configuration not stated),0.2,0.8,4.3,19.9,19.5
O=C(CSCc1ccccc1)N/N=C/c1ccc(OCC(=O)N2CCCCC2)cc1,-11.7,0.8,9.2,18.5,56.7*
CCCCn1c(CNC(=O)CCC)nc2ccccc21,-2.1,0.9,8.2,11.0,-2.9
CCOC(=O)N1CCC(N2Cc3cccc(C(=O)NCc4ccc(OC)cc4)c3C2=O)CC1,4.0,0.9,1.3,12.6,70.0*
O=C1Nc2ccccc2S/C1=C/Nc1cccc(Cl)c1,-2.4,0.8,-4.8,23.5,-12.1
O=[N+]([O-])c1ccc(N=Cc2ccc(Br)c([N+](=O)[O-])c2)cc1,1.7,0.9,-5.1,5.7,10.3
Fc1ccc2[nH]c3c(N4CCN(C5CCCCC5)CC4)ncnc3c2c1,3.9,1,-0.7,-4.0,84.8*
CCN(CC)CCNc1ncnc2c1sc1nc(N3CCOCC3)c3c(c12)CC(C)(C)SC3,9.3,0.8,0.2,17.4,100.5*
O=C(Oc1cc2oc(=O)c3c(c2cc1Cl)CCCC3)c1cccs1,-10.5,0.9,70.2*,14.3,-6.4
CCCCNCCOc1ccccc1-c1ccccc1,-0.6,0.9,13.6,6.2,97.4*
O=C(O)C1(c2cccc(Cl)c2)CCC1,5.1,0.8,4.9,24.3,-5.2
COc1cc2c(cc1NC(=O)Nc1ccc(C)cc1)oc1ccccc12,-3.3,0.9,96.1*,12.0,98.4*
CSc1ccccc1NC(=S)Nc1cccc(C(F)(F)F)c1,10.6,1,11.5,0.0,-0.4
O=C1C=C(NCc2ccccc2)c2ccccc2C1=O,53.2*,1.1,11.4,-14.9,96.7*
COc1ccc(CC(=O)NC(C)C2COc3ccccc3O2)cc1OC (configuration not stated),6.2,0.9,-6.6,7.8,-7.2
CCCc1nc(NCc2ccccc2)c(C#N)c2c1CCCC2,5.1,0.8,-7.2,19.1,45.1
Cc1ccc2cccc(OCCOCCOc3ccccc3Br)c2n1,-6.1,0.9,27.8,5.4,66.7*
CCN(CC)S(=O)(=O)c1cccc(NC2=NCC(C)S2)c1 (configuration not stated),1.8,0.9,-22.6,12.8,7.1
